The source made the active and inactive calls. The calls are words filed in the database; no cut-off is given here.
How the values were obtained:
Pyruvate kinase PKM [1] = target: T1, Pyruvate kinase PKM (Homo sapiens, UniProt P14618); experiment: Activation of human recombinant His-tagged PKM2 expressed in Escherichia coli using PEP as substrate measured at 30 sec between 3 and 6 mins in presence of […] by fluorescent pyruvate kinase-lactate dehydrogenase coupled assay; settings: read-out: AC50
In short: (§1)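 Pyruvate kinase activity read by fluorescent pyruvate kinase–lactate dehydrogenase coupled assay; AC50 and maximal activation are means of at least two determinations.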
Target sequence in this assay (P14618 whole entry): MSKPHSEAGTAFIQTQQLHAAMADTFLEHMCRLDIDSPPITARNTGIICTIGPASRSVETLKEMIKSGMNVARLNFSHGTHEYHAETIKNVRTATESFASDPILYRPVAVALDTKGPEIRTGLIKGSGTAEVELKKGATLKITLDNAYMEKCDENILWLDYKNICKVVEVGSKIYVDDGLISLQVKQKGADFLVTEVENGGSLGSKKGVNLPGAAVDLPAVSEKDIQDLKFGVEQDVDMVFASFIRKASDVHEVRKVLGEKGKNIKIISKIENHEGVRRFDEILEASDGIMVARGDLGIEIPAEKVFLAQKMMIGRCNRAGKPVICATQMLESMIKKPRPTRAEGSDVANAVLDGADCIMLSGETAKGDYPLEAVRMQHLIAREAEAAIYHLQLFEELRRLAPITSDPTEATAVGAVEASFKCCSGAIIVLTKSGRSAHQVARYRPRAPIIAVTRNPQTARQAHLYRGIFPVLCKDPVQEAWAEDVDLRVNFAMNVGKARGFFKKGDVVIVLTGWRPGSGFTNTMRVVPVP

Pyruvate kinase PKM [2] = target: T1, Pyruvate kinase PKM; experiment: Activation of human recombinant His-tagged PKM2 expressed in Escherichia coli assessed as maximal activity using PEP as substrate measured at 30 sec between 3 and 6 mins in presence of […] by fluorescent pyruvate kinase-lactate dehydrogenase coupled assay relative to control; in short: as §1
Target sequence in this assay (P14618 2-531 limits assumed): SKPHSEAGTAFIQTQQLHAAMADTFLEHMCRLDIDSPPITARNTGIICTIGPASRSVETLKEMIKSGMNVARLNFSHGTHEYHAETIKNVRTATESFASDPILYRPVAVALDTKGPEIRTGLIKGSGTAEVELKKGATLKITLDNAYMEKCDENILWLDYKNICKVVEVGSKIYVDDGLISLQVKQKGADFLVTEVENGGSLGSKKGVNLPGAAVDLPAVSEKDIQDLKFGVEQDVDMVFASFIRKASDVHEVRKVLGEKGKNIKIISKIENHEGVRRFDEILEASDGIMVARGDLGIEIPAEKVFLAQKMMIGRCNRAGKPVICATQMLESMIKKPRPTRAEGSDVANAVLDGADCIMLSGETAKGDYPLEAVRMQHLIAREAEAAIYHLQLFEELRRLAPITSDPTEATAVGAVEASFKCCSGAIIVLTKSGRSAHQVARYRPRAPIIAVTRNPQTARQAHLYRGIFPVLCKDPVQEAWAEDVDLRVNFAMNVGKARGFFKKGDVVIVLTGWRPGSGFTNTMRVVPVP

NCI-H1299 = experiment: Antiproliferative activity against human H1299 cells assessed as reduction in cell growth incubated for 72 hrs by CellTiter-Glo assay; type: functional, cell-based; settings: NCI-H1299, 72 h
In short: (§2)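 Cells (H1299 in RPMI 1640; HCT116 and A375 in DMEM; 10% FBS, 37 °C, 5% CO2) plated at 2000 per well, left 24 h, then exposed to ten concentrations or DMSO for 72 h. CellTiter-Glo added, 30 min at room temperature in dark, luminescence read. IC50 fitted from triplicate experiments.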

HCT-116 = experiment: Antiproliferative activity against human HCT116 cells assessed as reduction in cell growth incubated for 72 hrs by CellTiter-Glo assay; type: functional, cell-based; settings: HCT-116, 72 h; in short: as §2
A-375 [3] = experiment: Antiproliferative activity against human A375 cells assessed as reduction in cell growth incubated for 72 hrs by CellTiter-Glo assay; type: functional, cell-based; settings: A-375, 72 h; in short: as §2
[4] = Cytotoxicity against human HELF cells assessed as reduction in cell viability incubated for 72 hrs by CellTiter-Glo assay; type: cell-based
C2C12 = experiment: Cytotoxicity against mouse C2C12 cells assessed as reduction in cell viability incubated for 72 hrs by CellTiter-Glo assay; type: cell-based; settings: C2C12, 72 h
[5] = Cytotoxicity against mouse C2C12 cells assessed as reduction in cell viability at 20 uM incubated for 72 hrs by CellTiter-Glo assay relative to control; type: cell-based; settings: read-out: INH
[6] = target: Serine/threonine-protein kinase B-raf (Homo sapiens) (UniProt P15056); experiment: Inhibition of B-raf (unknown origin) at 10 uM
Chain of Serine/threonine-protein kinase B-raf (Homo sapiens) (P15056 whole entry): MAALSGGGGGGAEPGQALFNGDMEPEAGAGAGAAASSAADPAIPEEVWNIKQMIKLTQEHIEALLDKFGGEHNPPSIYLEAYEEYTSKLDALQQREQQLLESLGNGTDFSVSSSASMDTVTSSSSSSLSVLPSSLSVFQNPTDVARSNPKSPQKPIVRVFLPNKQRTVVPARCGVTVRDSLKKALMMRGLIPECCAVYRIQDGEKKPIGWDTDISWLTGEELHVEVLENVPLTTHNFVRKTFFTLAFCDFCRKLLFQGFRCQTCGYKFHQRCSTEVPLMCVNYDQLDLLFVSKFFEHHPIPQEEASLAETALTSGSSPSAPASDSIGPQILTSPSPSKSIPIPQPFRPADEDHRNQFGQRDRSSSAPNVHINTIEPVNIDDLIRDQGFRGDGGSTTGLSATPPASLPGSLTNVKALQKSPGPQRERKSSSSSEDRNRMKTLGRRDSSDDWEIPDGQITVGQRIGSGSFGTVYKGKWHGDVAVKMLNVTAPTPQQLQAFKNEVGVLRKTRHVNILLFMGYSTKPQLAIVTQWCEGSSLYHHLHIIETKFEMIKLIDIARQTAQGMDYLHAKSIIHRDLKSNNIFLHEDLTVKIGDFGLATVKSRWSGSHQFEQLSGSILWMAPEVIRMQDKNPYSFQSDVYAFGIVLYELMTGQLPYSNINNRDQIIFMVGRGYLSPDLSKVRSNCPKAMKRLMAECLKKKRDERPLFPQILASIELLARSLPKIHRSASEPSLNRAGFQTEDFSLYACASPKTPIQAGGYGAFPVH
In short: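 B-raf tested by single-point binding at 10 μM.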

A-375 [7] = experiment: Antitumor activity in human A375 cells xenografted in BALB/C mouse assessed as reduction in tumor volume at 50 mg/kg, po bid for 14 days measured on day 22; type: functional, organism-based
In short: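 Male BALB/c athymic nude mice, six weeks old, 18–20 g, inoculated subcutaneously with A375 cells (5×10^7 cells/mL in DMEM, 0.2 mL). At 100–300 mm³ (7 days), randomized, n = 6 per group, dosed orally bid for 14 days; vehicle 0.5% CMCNa. Tumor volume ((width)²×length/2) and body weight measured 2–3 times weekly; tumors excised and weighed at day 22.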

Homo sapiens = species on record: Homo sapiens; experiment: Inhibition of nuclear translocation of PKM2 in human A375 cells assessed as retardation of in nuclear accumulation of PKM2 at 1 to 4 uM incubated for 24 hrs by Hoechst staining-based immunofluorescent microscopic analysis; type: cell-based
In short: (§3)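 A375 cells seeded at 60% per well, grown 24 h at 37 °C, then treated with three concentrations, DMSO or NZT for 24 h (12 h in a separate run). Fixed 10 min in 3% PFA/0.1% glutaraldehyde, blocked overnight at 4 °C (3% BSA, 0.2% Triton X-100), stained with rabbit anti-PKM2 2 h, then secondary plus Hoechst 33258 1 h. Imaged on Operetta high content system; cytoplasmic fluorescence intensity quantified.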

Pyruvate kinase PKM [8] = target: T1, Pyruvate kinase PKM; experiment: Inhibition of nuclear translocation of PKM2 in human A375 cells assessed as retardation of in nuclear accumulation of PKM2 at 1 to 4 uM incubated for 12 hrs by Hoechst staining-based immunofluorescent microscopic analysis; type: cell-based; in short: as §3
Target sequence in this assay (P14618 2-531 limits assumed): as the sequence (P14618 2-531 limits assumed) above

A-375 [9] = experiment: Induction of apoptosis in human A375 cells assessed as apoptotic cells at 1 to 4 uM incubated for 24 hrs by AnnexinV-FITC/propidium iodide staining-based flow cytometric analysis relative to control; type: functional, cell-based
In short: (§4)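 A375 cells seeded at 6×10^5 per well, grown 24 h, then given fresh medium with compound for 24 h. Harvested by trypsinization, washed twice in ice-cold PBS, stained with Annexin V-FITC/PI and analysed by flow cytometry. Annexin V+/PI− scored early, Annexin V+/PI+ late apoptotic, double-negative live.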

A-375 [10] = experiment: Induction of autophagy in human A375 cells assessed as increase in LC3-1 to LC3-2 transition at 1 to 4 uM incubated for 24 hrs by immunoflourescence assay; type: functional, cell-based
In short: (§5)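 A375 cells seeded at 60% per well, then treated with compound or DMSO for 24 h. Fixed in 3% PFA/0.1% glutaraldehyde, blocked overnight at 4 °C, immunostained with rabbit anti-LC3B plus Hoechst 33258. High content imaging quantified cytoplasmic LC3B intensity and LC3B spot area.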

A-375 [11] = experiment: Anti-migration activity against human A375 cells assessed as inhibition of cell migration speed incubated for 24 hrs; type: functional, cell-based
In short: (§6)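 A375 cells seeded at 60% per well, grown 24 h, then given six concentrations or DMSO. Migration speed and accumulated distance tracked in real time by live-cell high content imaging (Operetta) over 24 h. Data from triplicate experiments.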

A-375 [12] = experiment: Inhibition of nuclear translocation of PKM2 in human A375 cells assessed as cell death of PKM2 at 4 uM incubated for 24 hrs by Hoechst staining-based fluorescent microscopic analysis; type: functional
A-375 [13] = experiment: Anti-migration activity against human A375 cells assessed as inhibition of cell migration distance incubated for 24 hrs; type: functional, cell-based; in short: as §6
[14] = Cytotoxicity against human HELF cells assessed as reduction in cell viability at 20 uM incubated for 72 hrs by CellTiter-Glo assay relative to control; type: cell-based; settings: read-out: INH
A-375 [15] = experiment: Cytotoxicity in human A375 cells assessed as reduction in cel viability at 4 uM incubated for 24 hrs; type: functional, cell-based
A-375 [16] = experiment: Induction of autophagy in human A375 cells assessed as increase inLC3B spot area at 1 to 4 uM incubated for 24 hrs by immunoflourescence assay; type: functional, cell-based; in short: as §5
A-375 [17] = experiment: Induction of apoptosis in human A375 cells assessed as viable cells level at 1 uM incubated for 24 hrs by AnnexinV-FITC/propidium iodide staining-based flow cytometric analysis (reference value: 89.51%); type: functional; in short: as §4
A-375 [18] = experiment: Induction of apoptosis in human A375 cells assessed as early apoptotic cells level at 1 uM incubated for 24 hrs by AnnexinV-FITC/propidium iodide staining-based flow cytometric analysis (reference value: 2.89%); type: functional; in short: as §4
A-375 [19] = experiment: Induction of apoptosis in human A375 cells assessed as late apoptotic cells level at 1 uM incubated for 24 hrs by AnnexinV-FITC/propidium iodide staining-based flow cytometric analysis (reference value: 6.64%); type: functional; in short: as §4
A-375 [20] = experiment: Induction of apoptosis in human A375 cells assessed as necrotic cells level at 1 uM incubated for 24 hrs by AnnexinV-FITC/propidium iodide staining-based flow cytometric analysis (reference value: 0.96%); type: functional; in short: as §4
A-375 [21] = experiment: Induction of apoptosis in human A375 cells assessed as viable cells level at 2 uM incubated for 24 hrs by AnnexinV-FITC/propidium iodide staining-based flow cytometric analysis (reference value: 89.51%); type: functional; in short: as §4
A-375 [22] = experiment: Induction of apoptosis in human A375 cells assessed as early apoptotic cells level at 2 uM incubated for 24 hrs by AnnexinV-FITC/propidium iodide staining-based flow cytometric analysis (reference value: 2.89%); type: functional; in short: as §4
A-375 [23] = experiment: Induction of apoptosis in human A375 cells assessed as late apoptotic cells level at 2 uM incubated for 24 hrs by AnnexinV-FITC/propidium iodide staining-based flow cytometric analysis (reference value: 6.64%); type: functional; in short: as §4
A-375 [24] = experiment: Induction of apoptosis in human A375 cells assessed as necrotic cells level at 2 uM incubated for 24 hrs by AnnexinV-FITC/propidium iodide staining-based flow cytometric analysis (reference value: 0.96%); type: functional; in short: as §4
A-375 [25] = experiment: Induction of apoptosis in human A375 cells assessed as viable cells level at 4 uM incubated for 24 hrs by AnnexinV-FITC/propidium iodide staining-based flow cytometric analysis (reference value: 89.51%); type: functional; in short: as §4
A-375 [26] = experiment: Induction of apoptosis in human A375 cells assessed as early apoptotic cells level at 4 uM incubated for 24 hrs by AnnexinV-FITC/propidium iodide staining-based flow cytometric analysis (reference value: 2.89%); type: functional; in short: as §4
A-375 [27] = experiment: Induction of apoptosis in human A375 cells assessed as late apoptotic cells level at 4 uM incubated for 24 hrs by AnnexinV-FITC/propidium iodide staining-based flow cytometric analysis (reference value: 6.64%); type: functional; in short: as §4
A-375 [28] = experiment: Induction of apoptosis in human A375 cells assessed as necrotic cells level at 4 uM incubated for 24 hrs by AnnexinV-FITC/propidium iodide staining-based flow cytometric analysis (reference value: 0.96%); type: functional; in short: as §4
[29] = Toxicity in BALB/C mouse xenografted with human A375 cells assessed as reduction in body weight at 50 mg/kg, po bid for 14 days measured on day 22; settings: in vivo, 336 h

O=C(CCSC(=S)NCc1cccnc1)c1cn(CC(F)F)c2ncccc12
AC50 (Pyruvate kinase PKM [1]): 2670 nM | %max (Pyruvate kinase PKM [2]): 149% | IC50 (NCI-H1299): 2280 nM | IC50 (HCT-116): 710 nM | IC50 (A-375 [3]): 280 nM | IC50 [4]: > 20 µM | IC50 (C2C12): > 20 µM | cytotoxicity at 72 h, 20 µM [5]: 46% | inhibition [6]: 41% | Activity (A-375 [7]): Active | inhibition (Homo sapiens): Dose-dependent effect | Activity (Pyruvate kinase PKM [8]): Active | Activity (A-375 [9]): Dose-dependent effect | Activity (A-375 [10]): Dose-dependent effect | Activity (A-375 [11]): Dose-dependent effect | inhibition (A-375 [12]): Active | Activity (A-375 [13]): Dose-dependent effect | cytotoxicity at 72 h, 20 µM [14]: 10% | Activity (A-375 [15]): Active | Activity (A-375 [16]): Dose-dependent effect | Activity (A-375 [17]): 86.39% | Activity (A-375 [18]): 3.95% | Activity (A-375 [19]): 8.09% | Activity (A-375 [20]): 1.57% | Activity (A-375 [21]): 76.9% | Activity (A-375 [22]): 14.01% | Activity (A-375 [23]): 6.98% | Activity (A-375 [24]): 2.11% | Activity (A-375 [25]): 67.24% | Activity (A-375 [26]): 18.55% | Activity (A-375 [27]): 9.76% | Activity (A-375 [28]): 4.45% | Activity [29]: Non-Toxic

— ChEMBL document CHEMBL4346662, “Synthesis of novel 7-azaindole derivatives containing pyridin-3-ylmethyl dithiocarbamate moiety as potent PKM2 activators and PKM2 nucleus translocation inhibitors” (Eur J Med Chem, 2019)
